In ChEMBL document CHEMBL1932938, “From COX-2 inhibitor nimesulide to potent anti-cancer agent: synthesis, in vitro, in vivo and pharmacokinetic evaluation” (Eur J Med Chem, 2012):

Assays:
[1] = test system: SK-BR-3; assay: Cell cycle arrest in human SK-BR-3 cells assessed as accumulation at G2/M phase at 0.50 uM after 6 hrs using propidium iodide staining by FACS analysis; format: functional
Procedure, shortened: (§1)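 SKBR-3 cells in RPMI1640 with 10% heat-inactivated FBS at 37 °C and 5% CO₂ were treated for the stated times. Cells were fixed overnight in 70% EtOH at −20 °C, then stained with propidium iodide buffer (38 mM sodium citrate pH 7.5, 69 µM PI, 120 µg/mL RNase A) for 15 min at room temperature in the dark. Up to 1×10⁴ gated cells were analyzed by flow cytometry, giving percent distribution per phase.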

[2] = test system: SK-BR-3; assay: Cell cycle arrest in human SK-BR-3 cells assessed as accumulation at G2/M phase at 0.50 uM after 24 hrs using propidium iodide staining by FACS analysis; format: functional; procedure, shortened: as §1
[3] = test system: SNB-19; assay: Growth inhibition of human SNB19 cells after 48 hrs by SRB assay; format: functional
[4] = test system: COLO 205; assay: Growth inhibition of human COLO205 cells after 48 hrs by SRB assay; format: functional
[5] = test system: OVCAR-3; assay: Growth inhibition of human OVCAR3 cells after 48 hrs by SRB assay; format: functional
[6] = test system: OVCAR-4; assay: Growth inhibition of human OVCAR4 cells after 48 hrs by SRB assay; format: functional
[7] = test system: SK-BR-3; assay: Cell cycle arrest in human SK-BR-3 cells assessed as accumulation at G2/M phase at 0.10 uM after 18 hrs using propidium iodide staining by FACS analysis; format: functional; procedure, shortened: as §1
[8] = test system: SK-BR-3; assay: Cell cycle arrest in human SK-BR-3 cells assessed as accumulation at S phase at 5 uM after 3 hrs using propidium iodide staining by FACS analysis; format: functional
[9] = test system: HCC 2998; assay: Growth inhibition of human HCC2998 cells after 48 hrs by SRB assay; format: functional
[10] = test system: SK-BR-3; assay: Cell cycle arrest in human SK-BR-3 cells assessed as accumulation at Sub-G1 phase at 0.50 uM after 12 hrs using propidium iodide staining by FACS analysis; format: functional
[11] = test system: SK-BR-3; assay: Cell cycle arrest in human SK-BR-3 cells assessed as accumulation at S phase at 0.10 uM after 12 hrs using propidium iodide staining by FACS analysis; format: functional; procedure, shortened: as §1
[12] = test system: MOLT-4; assay: Growth inhibition of human MOLT4 cells after 48 hrs by SRB assay; format: functional
[13] = test system: SK-BR-3; assay: Cell cycle arrest in human SK-BR-3 cells assessed as accumulation at S phase at 5 uM after 18 hrs using propidium iodide staining by FACS analysis; format: functional
[14] = test system: SK-BR-3; assay: Cell cycle arrest in human SK-BR-3 cells assessed as accumulation at G2/M phase at 0.50 uM after 3 hrs using propidium iodide staining by FACS analysis; format: functional; procedure, shortened: as §1
[15] = test system: SK-BR-3; assay: Cell cycle arrest in human SK-BR-3 cells assessed as accumulation at G2/M phase at 5 uM after 3 hrs using propidium iodide staining by FACS analysis; format: functional; procedure, shortened: as §1
[16] = test system: CCRF-CEM; assay: Growth inhibition of human CCRF-CEM cells after 48 hrs by SRB assay; format: functional
[17] = test system: SK-BR-3; assay: Cell cycle arrest in human SK-BR-3 cells assessed as accumulation at Sub-G1 phase at 0.25 uM after 24 hrs using propidium iodide staining by FACS analysis; format: functional
[18] = Terminal half life in Sprague-Dawley rat at 20 mg/kg, ip; format: ADME, organism-based; parameters: dose 20 mg/kg, route intraperitoneal; settings: in vivo, read-out: beta t1/2 (converted)
Procedure, shortened: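 Male Sprague–Dawley rats (300–350 g, n=3), fasted overnight with water allowed. Single 20 mg/kg i.p. dose in PBS with 0.1% Tween80 and 20% DMSO. Blood taken from saphenous and femoral veins into heparinized tubes at 0, 0.25, 0.5, 1, 2, 4, 8 and 24 h. Plasma quantified by LC-MS/MS (MRM, 483.3→404.3) after tert-butyl methyl ether/hexane extraction. Parameters derived non-compartmentally.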

[19] = test system: SK-BR-3; assay: Cell cycle arrest in human SK-BR-3 cells assessed as accumulation at G1 phase at 0.25 uM after 18 hrs using propidium iodide staining by FACS analysis; format: functional; procedure, shortened: as §1
[20] = test system: SF-268; assay: Growth inhibition of human SF268 cells after 48 hrs by SRB assay; format: functional
[21] = test system: 786-0; assay: Growth inhibition of human 786-0 cells after 48 hrs by SRB assay; format: functional
[22] = test system: SK-BR-3; assay: Cell cycle arrest in human SK-BR-3 cells assessed as accumulation at S phase at 0.10 uM after 3 hrs using propidium iodide staining by FACS analysis; format: functional; procedure, shortened: as §1
[23] = test system: UO-31; assay: Growth inhibition of human UO31 cells after 48 hrs by SRB assay; format: functional
[24] = test system: SK-BR-3; assay: Cell cycle arrest in human SK-BR-3 cells assessed as accumulation at Sub-G1 phase at 5 uM after 6 hrs using propidium iodide staining by FACS analysis; format: functional
[25] = test system: SK-BR-3; assay: Cell cycle arrest in human SK-BR-3 cells assessed as accumulation at S phase at 0.10 uM after 6 hrs using propidium iodide staining by FACS analysis; format: functional; procedure, shortened: as §1
[26] = test system: SK-BR-3; assay: Cell cycle arrest in human SK-BR-3 cells assessed as accumulation at S phase at 0.25 uM after 24 hrs using propidium iodide staining by FACS analysis; format: functional
[27] = test system: SK-BR-3; assay: Cell cycle arrest in human SK-BR-3 cells assessed as accumulation at G2/M phase at 0.25 uM after 18 hrs using propidium iodide staining by FACS analysis; format: functional; procedure, shortened: as §1
[28] = test system: SK-BR-3; assay: Cell cycle arrest in human SK-BR-3 cells assessed as accumulation at G1 phase at 5 uM after 18 hrs using propidium iodide staining by FACS analysis; format: functional; procedure, shortened: as §1
[29] = test system: SK-BR-3; assay: Cell cycle arrest in human SK-BR-3 cells assessed as accumulation at G1 phase at 0.50 uM after 18 hrs using propidium iodide staining by FACS analysis; format: functional; procedure, shortened: as §1
[30] = test system: SK-BR-3; assay: Cell cycle arrest in human SK-BR-3 cells assessed as accumulation at Sub-G1 phase at 0.25 uM after 3 hrs using propidium iodide staining by FACS analysis; format: functional
[31] = test system: SK-BR-3; assay: Cell cycle arrest in human SK-BR-3 cells assessed as accumulation at G1 phase at 0.25 uM after 6 hrs using propidium iodide staining by FACS analysis; format: functional; procedure, shortened: as §1

Q: What does the source list for `Cc1ccc(C)c(COc2cc(NC(=O)c3ccc4c(c3)OCO4)ccc2N(C)S(C)(=O)=O)c1`?
A: Activity [1]: 13.9%; Activity [2]: 28.14%; growth inhibition (GI) [3]: Dose-dependent effect; GI50 ([3]; SNB-19, 48 h): 537 nM; TGI ([3]; SNB-19, 48 h): > 100 µM; CC50 ([3]; SNB-19, 48 h, read-out: LC50 (the source's name)): > 100 µM; growth inhibition (GI) [4]: Dose-dependent effect; GI50 ([4]; COLO 205, 48 h): 318 nM; TGI ([4]; COLO 205, 48 h): 1070 nM; CC50 ([4]; COLO 205, 48 h, read-out: LC50 (the source's name)): > 100 µM; growth inhibition (GI) [5]: Dose-dependent effect; TGI ([5]; OVCAR-3, 48 h): 166 nM; growth inhibition (GI) [6]: Dose-dependent effect; TGI ([6]; OVCAR-4, 48 h): > 100 µM; CC50 ([6]; OVCAR-4, 48 h, read-out: LC50 (the source's name)): > 100 µM; Activity [7]: 9.71%; Activity [8]: 16.49%; growth inhibition (GI) [9]: Dose-dependent effect; TGI ([9]; HCC 2998, 48 h): 392 nM; CC50 ([9]; HCC 2998, 48 h, read-out: LC50 (the source's name)): 2970 nM; Activity [10]: 6.36%; Activity [11]: 8.17%; growth inhibition (GI) [12]: Dose-dependent effect; GI50 ([12]; MOLT-4, 48 h): 163 nM; TGI ([12]; MOLT-4, 48 h): > 100 µM; CC50 ([12]; MOLT-4, 48 h, read-out: LC50 (the source's name)): > 100 µM; Activity [13]: 6.73%; Activity [14]: 11.54%; Activity [15]: 11.57%; GI50 [16]: 48.5 nM; TGI [16]: > 100 µM; growth inhibition (GI) [16]: Dose-dependent effect; CC50 ([16]; read-out: LC50 (the source's name)): > 100 µM; Activity [17]: 24.95%; half-life [18]: 187 min; Activity [19]: 73.42%; growth inhibition (GI) [20]: Dose-dependent effect; GI50 ([20]; SF-268, 48 h): 288 nM; TGI ([20]; SF-268, 48 h): > 100 µM; CC50 ([20]; SF-268, 48 h, read-out: LC50 (the source's name)): > 100 µM; growth inhibition (GI) [21]: Dose-dependent effect; GI50 ([21]; 786-0, 48 h): 191 nM; TGI ([21]; 786-0, 48 h): 1110 nM; CC50 ([21]; 786-0, 48 h, read-out: LC50 (the source's name)): > 100 µM; Activity [22]: 17.2%; growth inhibition (GI) [23]: Dose-dependent effect; GI50 ([23]; UO-31, 48 h): 395 nM; TGI ([23]; UO-31, 48 h): > 100 µM; Activity [24]: 3.42%; Activity [25]: 15.84%; Activity [26]: 10.87%; Activity [27]: 10.57%; Activity [28]: 63.55%; Activity [29]: 61.19%; Activity [30]: 3.23%; Activity [31]: 72.21%
